# In the library only some 1.7% were active in any assay of this set; here they are far more common.
# ARNT-TACC3 inh: disruptors of human ARNT/TACC3 interaction | 0.66% of 390,000 active | AlphaScreen His-ARNT PAS-B/GST-TACC3 binding, luminescence; TACC3 fragment carries E629A point mutation | inhibition, % at 9.99 µM;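 active = mean inhibition of replicates at least 50% and at least half of replicates each reaching 50%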;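 note: 0% = complete ARNT plus TACC3 wells and 100% = ARNT alone without TACC3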
# Rce1 inh: inhibitors of yeast Ras-converting enzyme. Q03530. AID 2563. calls only. yeast membranes, quenched prenylated peptide cleavage fluorescence. 0.27% of 290,000 active;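 active = fall in fluorescence gain of 50% or more versus controls, with final raw signal at or below 3038400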;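 note: plate controls were neutral control wells for no effect and wells lacking membranes for full effect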
# Target sequence (Q03530 whole entry, looked up): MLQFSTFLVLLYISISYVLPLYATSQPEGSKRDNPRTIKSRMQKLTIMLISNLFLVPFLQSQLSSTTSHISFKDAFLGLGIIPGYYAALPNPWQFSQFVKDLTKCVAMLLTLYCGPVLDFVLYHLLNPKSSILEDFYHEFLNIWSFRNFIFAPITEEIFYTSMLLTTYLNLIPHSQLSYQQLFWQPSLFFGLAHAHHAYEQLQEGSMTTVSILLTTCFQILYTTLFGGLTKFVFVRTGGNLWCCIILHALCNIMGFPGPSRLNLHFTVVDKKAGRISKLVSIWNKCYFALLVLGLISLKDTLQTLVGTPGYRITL
# CAL PDZ FP-1: inhibitors of human CAL PDZ peptide binding; purified CAL PDZ, TMR-peptide fluorescence polarization, 1 h; inhibition, % at 24.9 µM; 0.92% of 300,000 active; AID 602252;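 active = mean inhibition of at least 30% with at least half of replicates also reaching 30%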;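 note: 0% = DMSO neutral control and 100% = excess unlabeled competitor peptide PRC23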
# CAL PDZ FP-2: human CAL PDZ-peptide interaction inhibition. purified CAL PDZ, TMR-peptide fluorescence polarization, 1 h. inhibition, % at 20 µM. 0.02% of 330,000 active;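 active = highest replicate inhibition of at least 40%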;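 note: plate controls were DMSO neutral control wells for no effect and unlabeled competitor peptide control wells for full effect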
#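 Material: tagged CAL PDZ protein CerCALP, purified; buffer or medium: sodium phosphate/NaCl buffer pH 7.4 with TCEP, IgG, Thesit; also added: fluorescent TMR peptide probe; schedule: 1 h incubation at room temperature before polarization reading; technique: fluorescence polarization from S- and P-plane intensities, G-factor corrected; control set: unlabelled peptide and DMSO controls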
# AI-2 QS mod: modulators of Vibrio harveyi AI-2 quorum sensing system; activity change, % at 7.5 µM; 0.4% of 300,000 active; Vibrio harveyi JMH597 AI-2 luminescence/OD600 ratio, 9 h; hits give low values; strain lacks LuxN and CqsS sensors; 0 = neutral-control median; in the data active = activity change below about -75%, passing the limit was not always enough;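 note: luminescence divided by OD600 gain over 9 h not by final OD600 alone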
# * marks the source's active call; other numbers are inactive results; i = inactive; ? = inconclusive; nt = no result shown; + = active, no number.
SMILES,ARNT-TACC3 inh,Rce1 inh,CAL PDZ FP-1,CAL PDZ FP-2,AI-2 QS mod
COc1ccccc1N1CCN(S(=O)(=O)c2ccc3c(c2)NC(=O)C(C)S3)CC1 (centres undefined),0.8,i,113.7*,-0.5,15.5
CC(=O)c1ccccc1NC(=O)COC(=O)CN1C(=O)C2CCCCC2C1=O (centres undefined),2.3,nt,40.0*,-0.7,nt
CCc1cc(C(=O)c2ccc(Br)cc2)c(NC(=O)CN(CC)CC)s1,-0.6,i,-0.4,0.6,3.9
O=C(COC(=O)c1ccc2c(c1)S(=O)(=O)c1ccccc1C2=O)NC1CC1,-3.6,i,nt,-2.9,-1.3
COc1ccc(Cl)cc1NC(=O)NC1CCCCC1,2.5,i,-3.1,-0.2,14.7
O=C(CN1CCN(C(=O)c2ccco2)CC1)Nc1cc(Cl)ccc1Cl,-2.9,i,-0.3,-1.7,47.7
N#Cc1c(C(F)(F)F)cc(-c2ccccc2)[nH]c1=O,-3.6,i,36.4*,-2.4,-1.5
COc1cc(CN2CCNC(=O)C2CC(=O)NCCCN2CCOCC2)cc(OC)c1 (centres undefined),5.0,i,-4.4,-0.2,17.3
CN(c1ccc(OCC(=O)OCC(=O)Nc2ccccc2)cc1)S(=O)(=O)c1ccc(F)cc1,1.3,i,1.8,-4.3,20.6
O=C(N/N=C/c1ccccc1O)C(=O)N1CCCCCC1,67.0*,nt,2.0,0.3,?
CCCCC(=O)Nc1cc(OC)c(NC(=S)NC)cc1OC,2.1,i,-0.2,0.4,27.4
C/C(N)=C(/C#N)C(=O)COC(=O)Cc1coc2ccc3ccccc3c12,0.8,i,79.0*,-1.5,29.8
CC1=NN(c2ccccc2)C(=O)/C1=C/N(C)C,16.4,i,5.7,-2.2,2.3
COCCCNC(=O)c1cc2cc3cc(OC)ccc3nc2o1,-1.8,+,-0.1,-0.7,16.1
COc1ccccc1OCC(=O)NCc1cccs1,45.3*,i,-2.0,-1.0,13.8
C/C(=N\Nc1ncc(Cl)cc1Cl)c1ccccn1,73.0*,i,-5.7,-2.2,-34.7
C[C@H](CO)N1C[C@H](C)[C@@H](CN(C)Cc2ccc(C(F)(F)F)cc2)Oc2c(NC(=O)Nc3ccc(C(F)(F)F)cc3)cccc2C1=O,0.3,nt,nt,nt,nt
Cc1ccc(S(=O)(=O)NCC(=O)OCC(=O)NC2CCCCC2)cc1,8.7,nt,-9.5,-0.6,nt
COc1cc(/C=N/Nc2ccccn2)cc(OC)c1O,66.5*,nt,-4.7,-2.1,24.9
O=[N+]([O-])c1ccc(O)c(/C=N/NC2=NS(=O)(=O)c3ccccc32)c1,70.6*,i,-1.9,-2.5,28.6
c1ccc(Oc2ncnc3sccc23)cc1,4.7,i,64.3*,-0.3,13.7
CSc1ccccc1NC(=O)CN(C)CC(=O)Nc1ccc(S(=O)(=O)N2CCCC2)cc1,-6.3,nt,48.5*,0.5,nt
Cc1cccc(NC(=S)N2CCN(C(=O)C3CCCO3)CC2)c1 (centres undefined),-0.3,i,66.9*,-1.5,15.7
CCn1nc(C)cc1-c1nnc(Sc2ncc([N+](=O)[O-])s2)n1C,2.9,i,4.6,0.8,-237.9*
C[C@@H]1CCCCO[C@@H](CN(C)C(=O)c2ccncc2)[C@H](C)CN([C@H](C)CO)C(=O)c2cc(NC(=O)C3CCCCC3)ccc2O1,-7.5,nt,nt,nt,nt
SMILES,ARNT-TACC3 inh,Rce1 inh,CAL PDZ FP-1,CAL PDZ FP-2,AI-2 QS mod
CN(C)S(=O)(=O)c1ccc(N2CCCC2)c(C(=O)Nc2nccs2)c1,4.2,nt,-2.8,0.1,nt
COc1ccc2oc(-c3ccccc3)c(C(=O)N3CCOCC3)c2c1,-2.7,+,-6.5,nt,19.8
C[C@H]1CN([C@@H](C)CO)S(=O)(=O)c2ccc(/C=C/c3ccccc3)cc2O[C@H]1CN(C)Cc1ccccc1,28.8,nt,nt,nt,nt
Cc1ccccc1OCC(=O)Nc1ccccc1N1CCC(C)CC1,45.1*,i,1.7,0.0,19.4
CCn1c2ccccc2c2cnc(N=CN(C)C)c(C#N)c21,0.8,i,1.9,0.8,5.7
CC1CCCC(NC(=O)c2ccc3c(c2)OCCO3)C1C (centres undefined),-8.7,nt,0.5,-1.0,nt
O=C(c1ccc(N2CCCC2=O)cc1)N1CCN(c2ccccc2F)CC1,2.1,i,56.3*,-1.4,29.7

# Compound activity from PubChem BioAssay.
